Results taken from ChEMBL document CHEMBL4680218, “Design and synthesis of tripeptidyl furylketones as selective inhibitors against the β5 subunit of human 20S proteasome” (Eur J Med Chem, 2020).
The source made the active and inactive calls.

Columns and labels:
in vivo = details: Sprague-Dawley, rat, iv, 4 mg/kg
[1] = Cmax in Sprague-Dawley rat at 4 mg/kg, iv measured up to 48 hrs by LC-MS/MS analysis; format: ADME, organism-based; parameters: route intravenous, dose 4 mg/kg, time <=48; details: in vivo
[2] = Toxicity in BALB/c athymic nude mouse xenografted with human HCT-116 cells assessed as reduction in body weight at 5 mg/kg, iv administered twice a week for 28 days; format: organism-based; details: in vivo, 672 h, time 28 day
Method in brief: (§1)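 Male nude mice had 1 × 10^7 HCT-116 cells in serum-free RPMI 1640 implanted subcutaneously in the right flank. At ~300 mm³ (about day 10) they were randomized, n=3/group. Dosing was by tail vein twice weekly (D1/D4) for four weeks: 10 mg/kg in 8% ethanol/2% Tween 80/90% water, or 5 mg/kg in 10% sulfobutylether-β-cyclodextrin, 10 mmol/L citrate pH 3.5. Caliper volume (length × width²)/2 and body weight were measured twice weekly.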

[3] = target: T1, Proteasome Macropain subunit MB1 (Homo sapiens) (UniProt P28074); assay: Covalent binding affinity to human 20S proteasome beta5 subunit assessed as compound-tryptic digest TTTLAFKFR peptide adduct formation at 10 uM incubated for 2 hrs measured after overnight incubation with trypsin by LC-MS/MS analysis
T1 sequence (whole entry): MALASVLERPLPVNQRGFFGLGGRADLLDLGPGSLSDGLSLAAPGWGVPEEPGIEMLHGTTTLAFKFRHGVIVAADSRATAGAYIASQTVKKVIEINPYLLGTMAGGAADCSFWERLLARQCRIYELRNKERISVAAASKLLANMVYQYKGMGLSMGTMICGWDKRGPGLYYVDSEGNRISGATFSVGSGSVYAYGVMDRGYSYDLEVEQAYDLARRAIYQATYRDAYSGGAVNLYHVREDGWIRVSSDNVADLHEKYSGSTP
Method in brief: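 Purified human 20S proteasome (4 nM) was incubated with 10 μM inhibitor for 2 h at room temperature, then quenched and denatured with acetonitrile. Trypsin (1:50) digestion ran overnight at 37 °C, followed by C18 desalting. Nano-LC-MS/MS used a 0.1% formic acid water/acetonitrile gradient. Adducts were searched against UniProt at ±10 ppm precursor and ±0.02 Da fragment tolerance, allowing 2 missed cleavages.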

HCT-116 = assay: Antitumour activity against human HCT-116 cells xenografted in BALB/c athymic nude mouse assessed as reduction in tumour growth at 5 mg/kg, iv administered twice a week for 28 days by caliper analysis; format: functional, organism-based; details: time 28.0 day
Method in brief: as §1

[4] = Volume of distribution at steady state in Sprague-Dawley rat at 4 mg/kg, iv measured up to 48 hrs by LC-MS/MS analysis; details: in vivo
[5] = Clearance in Sprague-Dawley rat at 4 mg/kg, iv measured up to 48 hrs by LC-MS/MS analysis; details: in vivo
[6] = target: T1, Proteasome Macropain subunit MB1 (Homo sapiens); assay: Irreversible inhibition of human 20S proteasome beta5 subunit assessed as residual enzyme activity using Suc-LLVY-Glo as substrate preincubated for 2 hrs followed by compound washout and further incubated for 4 hrs followed by substrate addition and measured after 10 mins by bioluminescent assay relative to control
Method in brief: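 Human 20S proteasome (8 μg/mL) was pre-incubated with inhibitor for 2 h at 25 °C. Samples were then washed five times in assay buffer on 100 kDa cut-off centrifugal filters (14,000 g, 5 min each) and recovered. After a further 4 h at 25 °C, Suc-LLVY-Glo was added and luminescence was read after 10 min. Unwashed samples held an extra 4 h served as the standard.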

[7] = Half life in Sprague-Dawley rat at 4 mg/kg, iv measured up to 48 hrs by LC-MS/MS analysis; details: in vivo
[8] = target: T1, Proteasome Macropain subunit MB1 (Homo sapiens); assay: Inhibition of chymotrypsin-like activity of human 20S proteasome beta5 subunit at 50 uM using Suc-LLVY-Glo as substrate incubated for 2 hrs followed by substrate addition and measured for 10 mins by bioluminescent assay relative to control; details: time 130.0 min
Method in brief: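 Human constitutive 20S proteasome (1 µg/mL) was incubated with compound for 2 h at 25 °C in 10 mM HEPES pH 7.6 with 1% DMSO final. Suc-LLVY-Glo substrate was then added, and luminescence was read over 10 min. Inhibition rate was calculated against the uninhibited signal.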

[9] = target: T2, Proteasome Macropain subunit MB1 (Homo sapiens, UniProt P28074); assay: Inhibition of chymotrypsin-like activity of human 20S proteasome beta5 subunit using Suc-LLVY-Glo as substrate incubated for 2 hrs followed by substrate addition and measured for 10 mins by bioluminescent assay
T2 sequence (P28074 whole entry): T1 sequence (whole entry)
Method in brief: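 Human constitutive 20S proteasome (1 μg/mL) was combined with compound serially diluted in 10 mM HEPES pH 7.6, with final DMSO 1% (v/v). After 2 h at 25 °C, Suc-LLVY-Glo (CT-L), Z-LRR-Glo (T-L) or Z-nLPnLD-Glo (C-L) reagent was added. Luminescence was read over 10 min, and IC50 was taken from inhibition rates.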

Row | SMILES | inhibition [8] [%] | IC50 [9] [µM] | other results
1 | CC(C)C[C@H](NC(=O)[C@H](CCc1ccccc1)NC(=O)CN1CCOCC1)C(=O)N[C@@H](Cc1ccccc1)C(=O)N[C@@H](CC(C)C)C(=O)[C@@]1(C)CO1 [CARFILZOMIB] | – | – | AUC(0-t) at 48 h (in vivo): 0.343 µg·h/mL; Cmax [1]: 27.8 µg/mL; Activity [2]: Non-Toxic; Activity [3]: Active; Activity (HCT-116): Active; Vd at 48 h [4]: 0.3 L/kg; clearance at 48 h [5]: 11.7 L/h/kg; Activity [6]: 10%; half-life at 48 h [7]: 17 min
2 | CC(C)C[C@H](NC(=O)[C@H](Cc1ccc(Cl)cc1)NC(=O)[C@H](Cc1ccccc1)NC(=O)OCc1ccccc1)C(=O)c1ccco1 | > 50 | > 50 | –
3 | CC(C)C[C@H](NC(=O)[C@H](C)NC(=O)[C@H](Cc1ccccc1)NC(=O)OC(C)(C)C)C(=O)c1ccco1 | > 50 | 45.6 | –
4 | COc1ccc(C[C@H](NC(=O)c2cnccn2)C(=O)N[C@@H](Cc2ccc(O)cc2)C(=O)N[C@@H](CC(C)C)C(=O)c2ccco2)cc1 | > 50 | 8.25 | –
5 | COC[C@H](NC(=O)[C@H](Cc1ccc(OC)cc1)NC(=O)OC(C)(C)C)C(=O)N[C@@H](CC(C)C)C(=O)c1ccco1 | > 50 | 5.86 | –
6 | CC(C)C[C@H](NC(=O)[C@H](C)NC(=O)[C@H](Cc1ccccc1)NC(=O)OCc1ccccc1)C(=O)c1ccco1 | > 50 | > 50 | –
7 | COc1ccc(C[C@H](NC(=O)[C@H](Cc2ccccc2)NC(=O)c2ccccc2C)C(=O)N[C@@H](CC(C)C)C(=O)c2ccco2)cc1 | > 50 | 3.19 | –
8 | COC[C@H](NC(=O)[C@H](Cc1ccccc1)NC(=O)OCc1ccccc1)C(=O)N[C@@H](CC(C)C)C(=O)c1ccco1 | > 50 | 4.16 | –
9 | COc1ccc(C[C@H](NC(=O)[C@H](Cc2ccccc2)NC(=O)c2cnccn2)C(=O)N[C@@H](CC(C)C)C(=O)c2ccco2)cc1 | > 50 | > 50 | –
10 | CC(C)C[C@H](NC(=O)[C@H](Cc1ccc(O)cc1)NC(=O)[C@H](Cc1ccc(Cl)cc1)NC(=O)OC(C)(C)C)C(=O)c1ccco1 | > 50 | 7.26 | –
11 | COC[C@H](NC(=O)[C@H](CC(=O)NCCC(C)C)NS(=O)(=O)c1ccc(C)cc1)C(=O)N[C@@H](CC(C)C)C(=O)c1ccco1 | > 50 | > 50 | –
12 | COC[C@H](NC(=O)[C@H](Cc1ccccc1)NC(=O)OC(C)(C)C)C(=O)N[C@@H](CC(C)C)C(=O)c1ccco1 | > 50 | 14.3 | –
13 | Cc1ccc(S(=O)(=O)N[C@@H](CC(=O)NCC(C)C)C(=O)N[C@@H](C)C(=O)N[C@@H](CC(C)C)C(=O)c2ccco2)cc1 | > 50 | 3.12 | –
